Source: PubChem BioAssay (several laboratories)
Shown are actives, neighbours in structure and some others; about 1.4% of the full set was active somewhere.
Dyrk1A ADPGlo: Dyrk1A (rat) kinase inhibition; Q63470; ADP-Glo luminescence, NFATc1 peptide; inhibition, % at 12.5 µM; 0.43% of 310,000 active; AID 504441; in the data active = inhibition above about 50%;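 note: plate controls were vehicle with enzyme for no effect and no enzyme for full effect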
CDK5 inh: CDK5/p35 (human) kinase inhibition; inhibition, % at 10 µM; 0.01% of 330,000 active; Recombinant CDK5/p35, ADP-Glo luminescence, 60 min; Q00535+Q15078; AID 488839;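 active = highest replicate inhibition of at least 50% and at least 75% of replicates reaching 50%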;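 note: plate controls were DMSO neutral control for no effect and GW8510 at 10 µM for full effect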
Target sequence (Q00535 whole entry, looked up): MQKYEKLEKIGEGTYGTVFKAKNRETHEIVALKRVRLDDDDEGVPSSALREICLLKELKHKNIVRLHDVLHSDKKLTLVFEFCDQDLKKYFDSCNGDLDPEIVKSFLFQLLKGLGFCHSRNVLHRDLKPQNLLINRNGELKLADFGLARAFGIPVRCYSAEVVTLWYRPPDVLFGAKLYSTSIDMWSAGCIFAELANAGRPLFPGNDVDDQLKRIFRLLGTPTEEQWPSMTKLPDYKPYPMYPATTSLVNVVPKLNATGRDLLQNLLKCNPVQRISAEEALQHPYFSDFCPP
Target sequence (Q15078 whole entry, looked up): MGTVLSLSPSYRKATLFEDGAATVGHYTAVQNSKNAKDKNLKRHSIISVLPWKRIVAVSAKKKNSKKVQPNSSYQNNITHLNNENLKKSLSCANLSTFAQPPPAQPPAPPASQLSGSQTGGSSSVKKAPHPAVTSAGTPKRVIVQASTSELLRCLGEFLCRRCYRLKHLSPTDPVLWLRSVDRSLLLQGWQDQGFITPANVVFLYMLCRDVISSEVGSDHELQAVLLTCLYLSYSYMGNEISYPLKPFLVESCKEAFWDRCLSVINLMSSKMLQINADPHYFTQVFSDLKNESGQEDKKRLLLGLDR
Tb MetRS inh: Trypanosoma brucei MetRS inhibition; purified T. brucei MetRS, ATP depletion, Kinase-Glo luminescence; inhibition, % at 11.9 µM; 0.4% of 360,000 active; AID 624268;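 active = inhibition above a per-plate cutoff of the control wells' mean inhibition plus 3 SD, cut at about 5.5% in these data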;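 note: 0% = DMSO wells median and 100% = median of wells with control inhibitor compound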
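Test system – parasite MetRS enzyme · Reagent – substrates ATP, L-methionine and bulk Escherichia coli tRNA · Doses – 11.9 µM compound single dose, 0.9% DMSO · Times – 15 min enzyme-compound preincubation, 2 h reaction, 10 min detection, 25 °C · Signal – Kinase-Glo luminescence, ATP depletion format · Controls – DMSO-only wells as low control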
CAL PDZ FP-1: inhibitors of human CAL PDZ peptide binding | 0.02% of 330,000 active | inhibition, % at 20 µM | purified CAL PDZ, TMR-peptide fluorescence polarization, 1 h;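 active = highest replicate inhibition of at least 40%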;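 note: plate controls were DMSO neutral control wells for no effect and unlabeled competitor peptide control wells for full effect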
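material = purified tagged CAL PDZ domain construct (CerCALP) | buffer or medium = sodium phosphate/NaCl buffer pH 7.4 with TCEP, IgG, Thesit | reagent = TMR-labelled reporter peptide T*-PRC34 bound in PDZ groove | incubation = 1 h room-temperature incubation prior to read | measured by = fluorescence polarization (mP) | evaluation = percent inhibition from loss of millipolarization | control set = unlabelled peptide and DMSO controls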
PvdQ inh: blocks Pseudomonas aeruginosa PvdQ acylase activity; purified PvdQ acylase, fluorescence plate reader; inhibition, % at 10 µM; 0.063% of 340,000 active; AID 488965; in the data active = inhibition above about 30%, passing the limit was not always enough;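 note: 0% = vehicle neutral wells and 100% = reference inhibitor wells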
CAL PDZ FP-2: blocks peptide binding to the human CAL PDZ domain. inhibition, % at 24.9 µM. 0.92% of 300,000 active. purified CAL PDZ, TMR-peptide fluorescence polarization, 1 h. AID 602252;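 active = mean inhibition of at least 30% with at least half of replicates also reaching 30%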;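 note: 0% = DMSO neutral control and 100% = excess unlabeled competitor peptide PRC23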
Starred values were filed as active, the others as inactive; / = not tested or not shown.

SMILES	Dyrk1A ADPGlo	CDK5 inh	Tb MetRS inh	CAL PDZ FP-1	PvdQ inh	CAL PDZ FP-2
COc1ccc(Nc2nc3ccccc3n3cnnc23)cc1	28	-1	0	-3	-13	60*
COc1ccc(CC(=O)Nc2ccc(S(=O)(=O)Nc3cc(C)on3)cc2)cc1	-1	0	0	-1	-12	49*
CCOc1ccc(NC(=S)NC(=O)C2CCCC2)cc1	1	-2	0	0	-11	32*
NC(=O)c1ccc(-c2nnc(Nc3ccc(S(N)(=O)=O)cc3)c3ccccc23)cc1	-8	1	0	/	-14	66*
Cc1ccc(S(=O)(=O)N2CC3(O)CN(C(=O)OC(C)C)N(C(=O)OC(C)C)CC3(OC(=O)NC3CCCC3)C2)cc1 (stereo unspecified)	/	/	0	/	/	/
COc1ccccc1C(=O)NC(CCSC)C(=O)NC1CC1 (stereo unspecified)	-1	1	0	-2	-3	62*
COc1ccc(Cl)cc1-c1cc(C(=O)Nc2ccc(C)c(NS(C)(=O)=O)c2)[nH]n1	/	/	0	/	/	/
CCCC(=O)Nc1cc(S(=O)(=O)N2CCCCC2)ccc1N1CCOCC1	/	1	0	0	-10	59*
O=C(Nc1ccc(F)cc1)C(c1ccnc2ccccc12)N1CCN(c2cccc(C(F)(F)F)n2)CC1 (stereo unspecified)	/	/	0	/	/	/
COc1ccc(CN2CCC[C@]3(N[C@H](c4ccc(C(F)(F)F)cc4)[C@@H]4C(=O)N(C)C(=O)[C@@H]43)C2=O)cc1	/	/	0	/	/	/
COC(=O)[C@@]12C[C@@H](CC(=O)N3CCN(C(=O)c4ccco4)CC3)C(=O)N(CCc3ccc(OC)c(OC)c3)C1=CCC(C)(C)C2	/	/	-1	/	/	/
CCC(=O)c1ccc(N2CCCCC2)c(F)c1	3	1	-1	-2	-9	161*
Cc1cccnc1C(NC(=O)C1CCN(Cc2ccc3ccccc3n2)CC1)c1ccc(Cl)cc1 (stereo unspecified)	/	/	0	/	/	/
Cc1cc(C)c(NC(=O)CSc2nc(=O)n(CCN3CCOCC3)c3c2CCCC3)c(C)c1	4	0	0	-4	-11	-10
CN(Cc1nccn1C)C(=O)c1cc(COc2ccc3ncccc3c2)on1	4	1	0	25	-22	42*
CS(=O)(=O)c1ccc(C(=O)Nc2cc(S(C)(=O)=O)ccc2Cl)cc1	-5	-1	1	-1	1	-1
Cc1c(NC2=CC(=O)CC(C)(C)C2)c(=O)n(-c2ccccc2)n1C	-6	0	0	-1	-7	31*
COc1ccccc1NC(=O)c1ccccc1S(=O)(=O)c1ccccc1[N+](=O)[O-]	-5	-1	-1	-2	3	14
COc1cccc(C(=O)NCCOc2cc(C)cc(C)c2)c1	-3	1	0	-2	-10	38*
O=C(O)c1cc2c(s1)-c1ccccc1CC2	/	1	-1	-3	7	-9
O=C(OC1C2CCC1C1CN(CCc3ccccc3)CC12)c1ccccc1 (stereo unspecified)	/	1	0	-3	-19	41*
Cn1c(=O)c2cc(NC(=O)NCc3ccc(Cl)cc3Cl)ccc2n1Cc1ccccc1	/	/	0	/	/	/
O=C(CSc1nnc(-c2ccc(Br)cc2)n1C1CCCCC1)N1CCCC1	2	-1	0	-1	-12	56*
CCOc1cc(C(=S)N2CCN(C)CC2)ccc1OCC(=O)N1CCOCC1	0	0	0	-1	-11	31*
O=C(Oc1ccc(Cl)c2cccnc12)c1cccnc1	-1	-2	0	/	-19	52*
SMILES	Dyrk1A ADPGlo	CDK5 inh	Tb MetRS inh	CAL PDZ FP-1	PvdQ inh	CAL PDZ FP-2
Cn1cc(Cc2ccc(C(=O)N3CCOCC3)cn2)c2ccccc21	/	/	0	/	/	/
CCSc1nnc(NC(=O)CCNC(=O)c2ccccc2Cl)s1	/	0	0	0	-9	115*
Cc1cccc(NC(=O)CN2C(=O)N/C(=C/c3cc(C)n(-c4cccnc4)c3C)C2=O)c1	-2	0	0	0	-7	74*
S=C(NCc1ccccc1)NNc1ccccc1	1	-1	-1	-1	-14	58*
COc1cccc(C(=O)Nc2ccc(F)cc2F)c1	6	0	0	-3	-5	0
C=CCc1ccc(OCCCCN2CC(C)OC(C)C2)c(OC)c1 (stereo unspecified)	2	1	0	-1	-10	58*
Cc1ccsc1C(=O)N1CCC1(C)C(=O)NS(=O)(=O)c1ccccc1C(F)(F)F (stereo unspecified)	/	/	0	/	/	/
